Activity calls are given as the source filed them.
Experiments:
[1] = biological target: T1, Growth factor receptor-bound protein 2 (Homo sapiens, UniProt P62993); assay: Binding affinity to wild type human Grb2 SH3C domain at 50 to 100 uM by SPR assay
How it was run: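 Untagged Grb2 SH3C was amine-coupled to a CM5 chip at about 1500 RU. Compounds at 50 and 100 µM in HBS-N (10 mM Hepes pH 7.4, 150 mM NaCl) with 5% DMSO and 0.01% Tween 20 were injected for 120 s at 40 µL/min and 25 °C. Responses were double-referenced. Binders were defined by a response of at least 5 RU at 100 µM, derived from a KD cutoff of ≤1 mM.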
Target sequence in this assay (P62993 whole entry, looked up, the tested form may be a part): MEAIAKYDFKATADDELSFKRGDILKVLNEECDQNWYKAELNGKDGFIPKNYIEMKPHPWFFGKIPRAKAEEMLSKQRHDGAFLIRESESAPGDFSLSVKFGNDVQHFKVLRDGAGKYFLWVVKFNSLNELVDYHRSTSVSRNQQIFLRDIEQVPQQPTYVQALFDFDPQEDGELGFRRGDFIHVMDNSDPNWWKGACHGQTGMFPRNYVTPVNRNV

[2] = biological target: T1, Growth factor receptor-bound protein 2; assay: Binding affinity to GST-tagged Grb2 SH3C domain (unknown origin) using biotinylated Gab2b peptide as substrate at 5 mM by SDS-PAGE analysis
How it was run: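 Purified GST–Grb2 SH3C (10 µg/sample) was pre-incubated with compound at 5 mM, in duplicate, for 2 h at 4 °C. Streptavidin beads carrying biotinylated Gab2b peptide were then added for 30 min. After PBS-T washes, bound protein was resolved by SDS-PAGE, Coomassie-stained and scored by densitometry relative to the no-inhibitor control (100%).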
Target sequence in this assay (P62993 whole entry, looked up, the tested form may be a part): as above

[3] = biological target: T1, Growth factor receptor-bound protein 2; assay: Binding affinity to wild type human Grb2 SH3C domain at > 200 uM by SPR assay
Target sequence in this assay (P62993 whole entry, looked up, the tested form may be a part): as above

[4] = biological target: T1, Growth factor receptor-bound protein 2; assay: Competitive inhibition of GST-tagged Grb2 SH3C domain (unknown origin)-Gab2 interaction incubated 2 hrs prior to biotinylated Gab2b peptide addition measured after 30 mins by SDS-PAGE analysis
How it was run: (§1)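 Concentration-response format of the bead pull-down. GST–Grb2 SH3C (10 µg) was pre-incubated 2 h at 4 °C with increasing compound concentrations in Tris pH 7.5 buffer containing 5% DMSO. Biotin-Gab2b peptide–streptavidin beads were added for 30 min. Bound protein was measured by SDS-PAGE/Coomassie densitometry, normalized to the no-inhibitor sample, and fitted to a sigmoidal inhibition model by nonlinear regression. Gels represent 4–6 repeats.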
Target sequence in this assay (P62993 whole entry, the tested form may be a part): as the sequence (P62993 whole entry, looked up, the tested form may be a part) above

[5] = biological target: T1, Growth factor receptor-bound protein 2; assay: Binding affinity to Grb2 SH3C domain (unknown origin) at 1 mM by isothermal titration calorimetry
How it was run: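 ITC at 25 °C used 20 µM purified Grb2 SH3C in the cell, in 50 mM Hepes pH 7.5, 50 mM NaCl, 0.5% DMSO. Compound at 1 mM in the same buffer was titrated in: one 4 µL injection followed by 18 injections of 15 µL.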
Target sequence in this assay (P62993 whole entry, looked up, the tested form may be a part): as above

[6] = biological target: T1, Growth factor receptor-bound protein 2; assay: Inhibition of GST-tagged Grb2 SH3C domain (unknown origin)-Gab2 interaction up to 20 mM incubated 2 hrs prior to biotinylated Gab2b peptide addition measured after 30 mins by SDS-PAGE analysis; how it was run: as §1
Target sequence in this assay (P62993 whole entry, looked up, the tested form may be a part): as above

SMILES	Activity [2]	also measured
CC1(C)N=C(N)N=C(N)N1c1cccc(OCc2cccc(N)c2)c1	inactive	Activity [1]: Active
CC1(C)N=C(N)N=C(N)N1c1cccc(CCCCc2cccc(N)c2)c1	> 20%	Activity [3]: Active; Activity [1]: Active; IC50 [4]: 5.7 mM; Activity [5]: inactive
Cn1c(CCNC(=N)CSS(=O)(=O)O)nc2ccccc21	inactive	–
N=C(NC1=NCCN1)C(=N)NC1=NCCN1	inactive	–
Cc1ccc(C(/C=C/c2ccccc2)=N/NC(=N)N)cc1	> 20%	Activity [1]: Active
CN1C[C@@H]2[C@@H](N)N=C(N)N[C@@H]2C1(C)C	inactive	–
Cc1nnc2c3nccnc3c(N)nn12	inactive	–
C1CN=C(C2=NCCCN2)NC1	inactive	–
NC(C(=O)O)C(O)c1c[nH]cn1 (configuration not stated)	inactive	–
Cc1ccc(O)c(C2CC(=O)NC(N)=N2)c1 (configuration not stated)	inactive	Activity [1]: Active
CC1(C)N=C(N)N=C(N)N1c1cccc(OCCOc2cccc(N)c2)c1	inactive	Activity [1]: Active
NC1CCC(NC2CCC(N)CC2)CC1 (configuration not stated)	> 20%	Activity [1]: Active
Nc1n[nH]c(=O)n2ncnc12	inactive	–
Cn1cnc(N)c2ncnc1-2	inactive	–
C/C(=N\NC(=N)N)c1cnc(C)nc1C	inactive	–
CC1(C)N=C(N)N=C(N)N1c1cccc(CO)c1	inactive	–
CC1(C)N=C(N)N=C(N)N1c1cccc(OCC#N)c1	> 20%	Activity [3]: Active; Activity [1]: Active; inhibition [6]: Active

SMILES	Activity [2]	also measured
Cc1cnc2c(c1)CCCC2C(N)=S (configuration not stated)	> 20%	–
CN1CC(=O)N=C(N)N=C1N	inactive	–
NCCN1CCN=C1C1=NCCN1CCN	inactive	–
NC[C@@H]1[C@@H](CN)[C@H]2C=C[C@@H]1CC2	> 20%	–
Nc1n[nH]c2cc(O)[nH]c(=O)c12	> 20%	–
Nc1nc(N)n(Cc2ccc3c(c2)OCO3)n1	inactive	–
NC=C1C(=O)NC(=O)NC1=O	inactive	–
Cn1c(N)nc2nc[nH]c2c1=O	inactive	–
CC(=O)c1ccc(/N=N/c2c(N)nc(N)nc2N)cc1	> 20%	Activity [1]: Active
N=C(NCCN)C(=N)NCCN	inactive	–
Nc1nsc2nc3ccccc3cc12	inactive	–
CC1(C)N=C(N)N=C(N)N1c1cccc(/C=C/C=C/c2cccc([N+](=O)[O-])c2)c1	> 20%	Activity [3]: Active; Activity [1]: Active; IC50 [4]: 0.32 mM; Activity [5]: inactive
NC1=NS(=O)(=O)Nc2nn(-c3ccccc3)nc21	inactive	–
Nc1nc(N)c2cnnn2n1	inactive	–
N=C(NC1CCC(C2CCC(N)CC2)CC1)C(=N)NC1CCC(C2CCC(N)CC2)CC1 (configuration not stated)	> 20%	Activity [1]: Active
CC1(C)N=C(N)N=C(N)N1c1cc(C(F)(F)F)cc(C(F)(F)F)c1	inactive	–
CC(CC(=N)N)NC(=O)C1CCC(N)=N1 (configuration not stated)	inactive	–
